# Screening results as filed in PubChem.
# CAL PDZ FP-1 – blocks peptide binding to human CAL PDZ domain. purified CAL PDZ, TMR-peptide fluorescence polarization, 1 h. hit rate 0.02% among 330,000. AID 504414. Q9HD26. inhibition, % at 20 µM;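 active means highest replicate inhibition of at least 40%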;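 further: plate controls were DMSO neutral control wells for no effect and unlabeled competitor peptide control wells for full effect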
#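 Test system: tagged CAL PDZ domain / Buffer or medium: sodium phosphate/NaCl buffer pH 7.4 with TCEP, IgG, Thesit / Reagent: TMR-labelled reporter peptide T*-PRC34 bound in PDZ groove / Compound dosing: single point, 20 µM / Schedule: 1 h incubation at room temperature before polarization reading / Technique: fluorescence polarization (mP) / Benchmarks: unlabelled peptide, DMSO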
# CAL PDZ FP-2 – blocks peptide binding to the human CAL PDZ domain; Q9HD26; purified CAL PDZ, TMR-peptide fluorescence polarization, 1 h; inhibition, % at 24.9 µM; hit rate 0.92% among 300,000;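 active means mean inhibition of at least 30% with at least half of replicates also reaching 30%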;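 further: 0% = DMSO neutral control and 100% = excess unlabeled competitor peptide PRC23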
# PvdQ acylase – blocks Pseudomonas aeruginosa PvdQ acylase activity | purified PvdQ acylase, fluorescence plate reader | inhibition, % at 10 µM | hit rate 0.063% among 340,000; in the data active means inhibition above about 30%, passing the limit was not always enough;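 further: 0% = vehicle neutral wells and 100% = reference inhibitor wells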
# Dyrk1A ADPGlo – inhibitors of rat Dyrk1A kinase | AID 504441 | ADP-Glo luminescence, NFATc1 peptide | inhibition, % at 12.5 µM | Q63470 | hit rate 0.43% among 310,000; in the data active means inhibition above about 50%;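 further: plate controls were vehicle with enzyme for no effect and no enzyme for full effect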
# CDK5 p35 inh – inhibitors of human CDK5/p35 kinase; Q00535+Q15078; Recombinant CDK5/p35, ADP-Glo luminescence, 60 min; inhibition, % at 10 µM; hit rate 0.01% among 330,000;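 active means highest replicate inhibition of at least 50% and at least 75% of replicates reaching 50%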;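 further: plate controls were DMSO neutral control for no effect and GW8510 at 10 µM for full effect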
# Target sequence (Q00535 whole entry, looked up): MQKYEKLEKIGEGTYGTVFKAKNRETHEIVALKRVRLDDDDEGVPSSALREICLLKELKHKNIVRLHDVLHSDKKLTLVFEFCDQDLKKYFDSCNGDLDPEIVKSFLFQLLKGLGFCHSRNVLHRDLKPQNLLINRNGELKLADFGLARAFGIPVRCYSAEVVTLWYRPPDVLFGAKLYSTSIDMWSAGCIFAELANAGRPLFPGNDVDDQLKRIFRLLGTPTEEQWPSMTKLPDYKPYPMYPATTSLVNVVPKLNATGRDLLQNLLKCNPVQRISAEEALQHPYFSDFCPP
# Target sequence (Q15078 whole entry, looked up): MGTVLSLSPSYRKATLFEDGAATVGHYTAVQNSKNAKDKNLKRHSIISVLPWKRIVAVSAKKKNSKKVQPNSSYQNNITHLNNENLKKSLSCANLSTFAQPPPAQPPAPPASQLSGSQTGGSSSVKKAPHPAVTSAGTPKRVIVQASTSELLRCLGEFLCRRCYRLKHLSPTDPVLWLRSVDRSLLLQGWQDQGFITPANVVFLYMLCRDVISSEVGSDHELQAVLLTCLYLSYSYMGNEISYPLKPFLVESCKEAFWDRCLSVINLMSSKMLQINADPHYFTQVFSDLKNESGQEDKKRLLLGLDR
# TbMetRS inhib – blocks T. brucei methionyl-tRNA synthetase activity; purified T. brucei MetRS, ATP depletion, Kinase-Glo luminescence; inhibition, % at 11.9 µM; hit rate 0.4% among 360,000;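 active means inhibition above a per-plate cutoff of the control wells' mean inhibition plus 3 SD, cut at about 5.5% in these data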;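 further: 0% = DMSO wells median and 100% = median of wells with control inhibitor compound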
#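 Material: parasite MetRS enzyme / Replication: singlicate, one well per compound / Signal: luminescence of leftover ATP / Schedule: 2 h aminoacylation at 25 °C after 15 min preincubation / Medium: HEPES-MgCl2-KCl buffer plus DTT, spermine, BSA, pyrophosphatase / Doses: 11.9 µM single point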
# TbMetRS confirm – confirmation of Trypanosoma brucei MetRS inhibitors; shares compounds with TbMetRS inhib; T. brucei MetRS enzyme, luminescence (ATP depletion); inhibition, % at 11.9 µM; hit rate 93% among 1,400; AID 624412; in the data active means inhibition above about 7%
# Jurkat cytotox – Jurkat T cell cytotoxicity for MetRS hits | shares compounds with TbMetRS inhib | Jurkat cells viability, ATP luminescence | inhibition, % at 8.3 µM | hit rate 12% among 1,400 | AID 624413; in the data active means inhibition above about 15%;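 further: 0% = vehicle and 100% = reference inhibitor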
# TbMetRS FP orth – orthogonal test for Trypanosoma brucei MetRS inhibitors; shares compounds with TbMetRS inhib; purified T. brucei MetRS, fluorescence polarization; inhibition, % at 11.9 µM; hit rate 44% among 1,400; in the data active means inhibition above about 17%;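 further: 0% = vehicle wells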
# Numbers without * were called inactive; x = no result given. Sampled rows, rich in hits. Any-hit rate of the full collection: about 1.4%.
SMILES,CAL PDZ FP-1,CAL PDZ FP-2,PvdQ acylase,Dyrk1A ADPGlo,CDK5 p35 inh,TbMetRS inhib,TbMetRS confirm,Jurkat cytotox,TbMetRS FP orth
O=C(CCC(=O)Nc1ccccc1Cl)N/N=C/c1c[nH]c2ccccc12,-0.2,-1.5,-7.6,6.7,1.1,8.0*,15.6*,-3.2,1.6
CN(CC(=O)Nc1ccc(Cl)cc1)C(=O)c1ccc(-n2cncn2)c([N+](=O)[O-])c1,-1.4,4.0,-7.3,-0.5,-1.5,70.1*,100.3*,-2.7,84.9*
O=S(=O)(Nc1nccs1)c1ccc(NCc2cc(Br)cc(Br)c2O)cc1,-1.0,3.7,6.6,-1.8,0.5,35.5*,67.7*,-8.9,24.1*
O=C(CN1CCN(Cc2ccc(Cl)cc2)CC1)N/N=C/c1c[nH]c2ccccc12,-0.9,-1.7,4.6,-2.3,-0.8,8.4*,30.8*,0.4,15.6
CCCCN(CC)CCNC(=O)Cn1cnc2sc(C)c(S(=O)(=O)N3CCOCC3)c2c1=O,0.1,-3.6,-10.9,-8.0,1.6,-0.2,x,x,x
Cc1noc(C)c1COC(=O)CCCOc1ccc(Cl)cc1Cl,-0.7,2.3,-2.0,-3.5,-0.4,7.0*,18.6*,-2.0,14.7
Cc1ccc(Nc2nnc(SCC(=O)Nc3ccc(S(=O)(=O)N4CCOCC4)cc3)s2)cc1,-0.5,-0.3,-12.4,-0.3,0.1,8.5*,14.9*,4.5,14.0
CS(=O)(=O)c1ccc(Cl)c(NC(=O)c2ccc(-n3cncn3)c([N+](=O)[O-])c2)c1,x,x,x,x,x,57.2*,81.4*,5.8,67.0*
Cn1nc(C(F)(F)F)c(-c2ccc(Br)cc2)c1NC(=O)Nc1ccc(F)cc1F,-0.1,x,-0.5,1.2,-0.5,24.7*,53.8*,14.6,31.1*
CCNC(=S)Nc1ccc2c(c1)c(=O)n(C)n2-c1ccc(C(C)(C)C)cc1,x,x,x,x,x,-0.3,x,x,x
COc1cccc(NC(=O)CSc2nnc3c(n2)[nH]c2ccc(C)cc23)c1,-1.9,-5.5,-1.9,-1.1,-2.1,79.8*,96.2*,4.2,93.2*
C[C@@H]1CN([C@H](C)CO)C(=O)CCCn2cc(nn2)CO[C@H]1CN(C)C(=O)c1ccccc1,x,x,x,x,x,-0.4,x,x,x
S=c1nccc(-c2ccc(Cl)cc2)[nH]1,x,x,x,x,x,-0.5,x,x,x
Cn1nc(C(=O)OCC(=O)NCc2ccc(Cl)cc2Cl)c2ccccc2c1=O,x,x,x,x,x,-0.4,x,x,x
CCN(CC(=O)NCc1cccs1)C(=O)c1cccc(Cl)c1,0.1,-1.8,7.1,x,1.4,-0.3,x,x,x
O=S(=O)(NCc1ccc(Cl)cc1Cl)c1ccc(N2CCOCC2)nc1,-1.2,36.4*,-9.6,-1.3,1.9,6.9*,13.6*,-2.9,3.1
CC(C)c1cc(Cn2c3ccccc3c(=O)n2C(C)Cn2cc(-c3ccccc3)nn2)on1 (stereo unspecified),x,x,x,x,x,0.4,x,x,x
CCN(CC)CCNC(=O)c1ccc(NC(=O)c2ccc(-n3cncn3)c([N+](=O)[O-])c2)cc1,x,x,x,x,x,17.4*,36.5*,6.5,9.8
CCOC(=O)c1c(-c2ccc(C)s2)csc1NC(=O)c1cccs1,-1.0,-3.2,-6.5,-3.1,-3.5,-0.6,x,x,x
Cc1ccc(COC(=O)c2nn(C)c(=O)c3ccccc23)cc1,0.3,-0.7,-3.1,0.8,1.9,-1.0,x,x,x
Clc1ccc(-c2nnc(SCc3nc4ccccc4[nH]3)o2)c(Cl)c1,-2.3,-1.7,10.0,1.0,-1.4,77.6*,101.0*,4.7,90.2*
O=C1CC(N(O)c2ccccc2)C(=O)N1c1cc(Cl)cc(Cl)c1 (stereo unspecified),-0.5,13.5,-17.0,-4.6,1.6,12.5*,65.0*,-9.1,28.4*
CCOC(=O)C1=CCN(S(=O)(=O)c2ccc(C)cc2)C1c1cccc(F)c1 (stereo unspecified),x,x,x,x,x,-1.3,x,x,x
CC1(C(=O)NS(=O)(=O)c2cccc(OC(F)F)c2)CCN1C(=O)c1cccc(F)c1 (stereo unspecified),x,x,x,x,x,0.7,x,x,x
CCOC(=O)C(=NC1CCS(=O)(=O)C1)NNc1ccc(Br)cc1 (stereo unspecified),-1.2,x,-0.9,-3.4,0.5,15.2*,46.0*,-4.6,14.3
SMILES,CAL PDZ FP-1,CAL PDZ FP-2,PvdQ acylase,Dyrk1A ADPGlo,CDK5 p35 inh,TbMetRS inhib,TbMetRS confirm,Jurkat cytotox,TbMetRS FP orth
COCCNC(=O)CS(=O)Cc1nc(-c2ccccc2C)oc1C (stereo unspecified),-1.3,x,-17.0,-3.3,-2.3,59.2*,2.8,-2.6,4.8
Cc1cc(Cl)ccc1OCCCC(=O)NCCc1nnc2ccccn12,-0.4,0.7,-28.3,1.4,-3.2,7.2*,13.8*,-4.0,5.4
Cc1nn(Cc2c(Cl)cccc2Cl)c(C)c1NC(=O)c1sc2ccccc2c1Cl,0.5,-2.2,-13.7,-3.7,0.1,-0.5,x,x,x
O=c1[nH]c2ccc(Cl)cc2c(=O)n1Cc1ccco1,0.2,x,-13.1,2.1,1.4,9.4*,27.9*,-3.2,12.5
OCC1(CCOc2ccccc2)CCN(Cc2nc3ccc(F)cc3[nH]2)CC1,-3.2,-5.4,-5.8,-1.0,-0.7,7.5*,21.1*,1.9,0.1
Cc1cccc(NC(=O)C(=O)NCC2CCCN2S(=O)(=O)c2cccs2)c1 (stereo unspecified),x,x,x,x,x,-0.2,x,x,x
O=C(COC(=O)CCCOc1ccc(Cl)cc1Cl)NCc1ccccc1,-1.6,-1.2,-19.9,1.3,-1.2,40.4*,56.7*,-5.4,42.9*
Nc1nc2ncccn2c1-c1ccc(C(F)(F)F)cc1,x,x,x,x,x,-0.3,x,x,x
COc1ccc(C(=O)NCCC2=CCCCC2)cc1[N+](=O)[O-],-1.9,-4.8,-15.6,-7.2,-2.6,-0.3,x,x,x
Cc1c(-c2ccc(Br)cc2)nc2ccccn12,-1.7,1.0,-4.0,10.1,1.3,11.8*,22.6*,0.0,12.8
O=Cc1cc([N+](=O)[O-])ccc1N1CCN(Cc2ccc3c(c2)OCO3)CC1,-0.8,-1.6,-7.8,-0.1,-0.1,8.1*,18.0*,1.0,8.4
COc1ccc(COC(=O)CCNC(=O)c2ccc(Cl)cc2)cc1,-1.8,-7.1,-8.2,13.4,-1.2,7.0*,28.4*,-3.6,13.9
Cc1ccc(NC(=O)Cn2c(CCC(=O)O)ccc2-c2ccc(Cl)cc2)cc1,-1.0,-3.0,7.6,3.0,-0.2,10.0*,34.2*,-5.5,16.9*
COc1ccc(OCC(O)Cn2cnc(-c3ccc(Br)cc3)c2)cc1 (stereo unspecified),-2.7,1.6,-14.1,-1.6,-0.7,13.8*,22.4*,0.5,7.9
COCCN(CCOC)Cc1cc(=O)oc2cc(C)ccc12,x,x,x,x,x,-0.7,x,x,x
